Data on 1 substance can be found in paper PMC11234860 (Chemical Science, 2024).

For assay [1], the target named is Siglec-9 (Siglec-9d1–d3-Fc) (Homo sapiens, UniProt Q9Y336). As to the kind of experiment: 19F T2 CPMG filtered NMR competitive displacement assay, Siglec-9. The assay is classed as binding. In outline:
(§1)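 Siglec-15 ECD (d1–d2, residues 20–263) fused to mVENUS, or Siglec-9 d1–d3 (residues 18–336) fused to human IgG1 Fc with C-terminal His6. Both transiently expressed in HEK293F and purified by Ni-NTA then SEC. Siglec-9 15 μM or Siglec-15 25 μM, with 10 equiv difluoroacetamide spy, titrated with increasing competitor equivalents. One decoupled 19F CPMG spectrum per sample (200 ms filter) at 600 MHz, 298 K, in 20 mM Tris pH 8, 300 mM NaCl, 10% D2O, with 100 μM TFA reference.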

The target of assay [2] is T1, Siglec-15 (Siglec-15d1–d2-mVENUS) (Homo sapiens, UniProt Q6ZMC9).
T1 sequence (Q6ZMC9 20-263): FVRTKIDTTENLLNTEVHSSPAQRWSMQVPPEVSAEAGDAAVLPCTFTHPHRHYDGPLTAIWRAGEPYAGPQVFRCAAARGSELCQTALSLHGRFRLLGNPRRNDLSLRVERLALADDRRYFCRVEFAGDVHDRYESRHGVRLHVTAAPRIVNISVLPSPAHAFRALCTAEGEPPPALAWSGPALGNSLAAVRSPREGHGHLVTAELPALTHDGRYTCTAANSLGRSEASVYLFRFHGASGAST
As to the kind of experiment: 19F T2 CPMG filtered NMR competitive displacement assay, Siglec-15. The format is binding. In outline: as §1

Where [3] appears, read: read-out: lower KD limit, semiquantitative, from displacement.

Sequence of Siglec-9 (Siglec-9d1–d3-Fc) (Q9Y336 18-336): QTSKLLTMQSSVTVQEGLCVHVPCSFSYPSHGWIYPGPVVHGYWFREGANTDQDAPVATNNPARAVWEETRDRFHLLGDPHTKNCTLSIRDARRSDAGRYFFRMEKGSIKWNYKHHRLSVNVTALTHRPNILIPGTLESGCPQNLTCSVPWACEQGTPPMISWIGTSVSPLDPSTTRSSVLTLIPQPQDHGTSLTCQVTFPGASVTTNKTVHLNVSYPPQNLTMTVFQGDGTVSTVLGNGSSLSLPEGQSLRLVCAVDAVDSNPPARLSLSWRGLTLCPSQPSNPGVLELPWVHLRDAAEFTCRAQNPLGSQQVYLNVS

Consider “6′-sialyl N-acetyl-D-lactosamine aminoethylglycoside [α2,6SLN]”, for which the “displacement of the spy molecule” value in assay [1] (320 equivalents of competitor, Siglec-9 15 μM + 10 equiv diF α2,6SLN) turned out to be 21%; in assay [2] (300 equivalents of competitor, Siglec-15 25 μM + 10 equiv diF α2,6SLN) it was 22%. In addition, the Kd in assay [1] (setting [3]) was at least 3 mM; in assay [2] (setting [3]), at least 5 mM.

The term Kd denotes a measure of binding affinity in units of concentration.
